Holding throughout (assay type): ADME, organism-based
Common to all, as to design: dosed compound name [14C]Mirabegron
What all share (conditions): in vivo

Series [1] is described as follows: Drug recovery in healthy human urine treated with [14C]mirabegron at 160 mg, po as single dose measured up to 48 hrs. The method in brief: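 Urine was collected at 0–6, 6–12, 12–24 and 24–48 h after a single oral 160 mg [14C]mirabegron dose in four men, with dichlorvos added. Samples underwent solid-phase extraction and radio-HPLC (C18, 40°C), with eluate fractions counted by scintillation. Each peak, as a percentage of eluted radioactivity, was converted to % of dose without recovery correction; mean ± S.D.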

Series [2] deals with Plasma. As to the kind of experiment: Drug recovery in healthy human plasma treated with [14C]mirabegron at 160 mg, po as single dose measured at 12 hrs. The method in brief: (§1)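 Plasma taken at 2, 4, 8 and 12 h from the four subjects was pooled at each time point, with dichlorvos added. Pools underwent solid-phase extraction, then HPLC with fractions counted by low-level liquid scintillation. Each peak is expressed as % of the radioactivity injected onto HPLC.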

The subject of series [3] is Plasma. The series is described as follows: Drug recovery in healthy human plasma treated with [14C]mirabegron at 160 mg, po as single dose measured at 2 hrs. The method in brief:
as §1

In series [4] the test system is Plasma. As to the kind of experiment: Drug recovery in healthy human plasma treated with [14C]mirabegron at 160 mg, po as single dose measured at 8 hrs. The method in brief: as §1
Series [5] concerns Plasma. As to the kind of experiment: Drug recovery in healthy human plasma treated with [14C]mirabegron at 160 mg, po as single dose measured at 4 hrs. The method in brief: as §1

In the case of `Cl.Nc1ccc(CCNC[C@H](O)c2ccccc2)cc1`, the Compound recovery in series [1] is listed as 1.7%; in the series on Plasma [2], 7.6%; in the series with Plasma [3], 3.3%; with Plasma [4], 6.2%; in the series on Plasma [5] it was 4.3%.

On to `Nc1ccc(CCNCC(O)c2ccccc2)cc1O[C@@H]1O[C@H](C(=O)O)[C@@H](O)[C@H](O)[C@H]1O` (stereo not given in full), for which the Compound recovery in series [1] was 2%; in the series with Plasma [2], “Below limit of detection”; in the series on Plasma [3] it was “Below limit of detection”; in the series with Plasma [4], “Below limit of detection”; in the series on Plasma [5] it was “Below limit of detection”.

As for `CC(=O)Nc1ccc(CC(=O)O)cc1` [ACTARIT], the Compound recovery in series [1] is 0.6%; with Plasma [2], “Below limit of detection”; with Plasma [3], “Below limit of detection”; in the series on Plasma [4], “Below limit of detection”; with Plasma [5], “Below limit of detection”.

As for `CC(=O)Nc1ccc(CCNC[C@H](O)c2ccccc2)cc1.Cl`, the Compound recovery is 2.9% in series [1]; 13% in the series with Plasma [2]; 3.7% in the series with Plasma [3]; 9.4% in the series with Plasma [4]; 4.9% in the series with Plasma [5].

For the origin of these results see ChEMBL document CHEMBL3526041, “Absorption, metabolism and excretion of [(14)C]mirabegron (YM178), a potent and selective β(3)-adrenoceptor agonist, after oral administration to healthy male volunteers” (Drug Metab Dispos, 2012).
